Measurements from ChEMBL document CHEMBL3525995, “CYP3A-mediated generation of aldehyde and hydrazine in atazanavir metabolism” (Drug Metab Dispos, 2011).

Key:
Cytochrome P450 3A4 [1] = target: T1, Cytochrome P450 3A4 (Homo sapiens, UniProt P08684); assay: Drug metabolism assessed as human CYP3A4-mediated formation at 50 uM by UPLC-TOFMS system; assay type: ADME; conditions: recombinant enzyme
How it was run: (§1)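 Each cDNA-expressed human P450 (CYP1A2, 2A6, 2B6, 2C8, 2C9, 2C19, 2D6, 2E1, 3A4; 2 pmol), plus a control, was incubated in PBS pH 7.4 with 50 μM substrate. After 5 min preincubation at 37°C, 1.0 mM NADPH (final) was added and the reaction ran 30 min with shaking. Ketoconazole (10 μM) was co-incubated as a CYP3A inhibitor, and NADPH-free incubations served as controls. Reactions were quenched with acetonitrile, centrifuged and analyzed by UPLC-TOFMS.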

Cytochrome P450 2D6 = Cytochrome P450 2D6 (Homo sapiens, UniProt P10635); assay: Drug level assessed as human CYP2D6-mediated compound formation treated with atazanavir at 50 uM by UPLC-TOFMS system; assay type: ADME; conditions: recombinant enzyme; how it was run: as §1
Liver microsome [2] = assay: Drug metabolism in human liver microsomes treated with 50 uM atazanavir by LC-MS/MS analysis; assay type: ADME
How it was run: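 Human liver microsomes (0.5 g protein/l) were incubated in PBS pH 7.4 with 50 μM substrate, in duplicate. After 5 min preincubation at 37°C, 1.0 mM NADPH (final) was added and the reaction ran 30 min with shaking; incubations without NADPH served as controls. Reactions were quenched with equal-volume acetonitrile, centrifuged and analyzed by UPLC-TOFMS.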

[3] = Drug level in wild type mouse feces treated with 50 mg/kg, po atazanavir by LC-MS/MS analysis; assay type: ADME, organism-based; set-up: dose 50 mg/kg, dosed compound name Azazanavir, route oral; conditions: in vivo
How it was run: (§2)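 Wild-type mice (n = 4) got a single oral 50 mg/kg dose and were housed individually in metabolic cages for 18 h, with urine and feces collected. Urine was diluted 1:4 in 50% acetonitrile and centrifuged. Feces were homogenized in water (1 mg/10 μl), mixed 1:1 with acetonitrile and centrifuged twice. Supernatants were analyzed by UPLC-TOFMS, with accurate mass (<10 ppm error) and MS/MS for identification.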

[4] = Drug level in wild type mouse urine treated with 50 mg/kg, po atazanavir by LC-MS/MS analysis; assay type: ADME, organism-based; set-up: dose 50 mg/kg, dosed compound name Azazanavir, route oral; conditions: in vivo; how it was run: as §2
Liver microsome [5] = assay: Drug metabolism in human liver microsomes assessed as methyl (S)-1-(2-((2S,3S)-3-((S)-2-amino-3,3-dimethylbutanamido)-2-hydroxy-4-phenylbutyl)-2-(4-(pyridin-2-yl)benzyl)hydrazinyl)-3,3-dimethyl-1-oxobutan-2-ylcarbamate formation at 50 uM by LC-MS/MS analysis; conditions: in vitro
[6] = (§3) Drug excretion in wildtype mouse urine assessed as ((S)-1-{(1S,2S)-1-Benzyl-2-hydroxy-3-[N'-((S)-2-methoxycarbonylamino-3,3-dimethyl-butyryl)-N-(4-pyridin-2-yl-benzyl)-hydrazino]-propylcarbamoyl}-3-hydroxy-2-hydroxymethyl-2-methyl-propyl)-carbamic acid methyl ester formation at 50 mg/kg, po by LC-MS/MS analysis; assay type: ADME, organism-based; set-up: dose 50 mg/kg, dosed compound name Azazanavir, route oral; conditions: in vivo; how it was run: as §2
[7] = Drug excretion in wild type mouse urine assessed as methyl (S)-1-(2-((2S,3S)-3-((S)-2-amino-3,3-dimethylbutanamido)-2-hydroxy-4-phenylbutyl)-2-(4-(pyridin-2-yl)benzyl)hydrazinyl)-3,3-dimethyl-1-oxobutan-2-ylcarbamate formation at 50 mg/kg, po by LC-MS/MS analysis; assay type: ADME, organism-based; set-up: dose 50 mg/kg, dosed compound name Azazanavir, route oral; conditions: in vivo; how it was run: as §2
Liver microsome [8] = assay: Drug metabolism in human liver microsomes assessed as ((S)-1-{(1S,2S)-1-Benzyl-2-hydroxy-3-[N'-((S)-2-methoxycarbonylamino-3,3-dimethyl-butyryl)-hydrazino]-propylcarbamoyl}-2,2-dimethyl-propyl)-carbamic acid methyl ester formation at 50 uM by LC-MS/MS analysis; conditions: in vitro
[9] = (§4) Drug excretion in wildtype mouse urine assessed as {(S)-3-Hydroxy-1-[N'-[(2S,3S)-2-hydroxy-3-((S)-4-hydroxy-2-methoxycarbonylamino-3,3-dimethyl-butyrylamino)-4-phenyl-butyl]-N'-(4-pyridin-2-yl-benzyl)-hydrazinocarbonyl]-2,2-dimethyl-propyl}-carbamic acid methyl ester formation at 50 mg/kg, po by LC-MS/MS analysis; assay type: ADME, organism-based; set-up: dose 50 mg/kg, dosed compound name Azazanavir, route oral; conditions: in vivo; how it was run: as §2
[10] = as §4, with “feces” for “urine”; assay type: ADME, organism-based; set-up: dose 50 mg/kg, dosed compound name Azazanavir, route oral; conditions: in vivo; how it was run: as §2
Liver microsome [11] = assay: Drug metabolism in human liver microsomes assessed as ((S)-1-{(1S,2S)-1-Benzyl-2-hydroxy-3-[N'-((S)-2-methoxycarbonylamino-3,3-dimethyl-butyryl)-N-(4-pyridin-2-yl-benzyl)-hydrazino]-propylcarbamoyl}-3-hydroxy-2-hydroxymethyl-2-methyl-propyl)-carbamic acid methyl ester formation at 50 uM by LC-MS/MS analysis; conditions: in vitro
[12] = Drug excretion in wild type mouse feces assessed as methyl (S)-1-(2-((2S,3S)-3-((S)-2-amino-3,3-dimethylbutanamido)-2-hydroxy-4-phenylbutyl)-2-(4-(pyridin-2-yl)benzyl)hydrazinyl)-3,3-dimethyl-1-oxobutan-2-ylcarbamate formation at 50 mg/kg, po by LC-MS/MS analysis; assay type: ADME, organism-based; set-up: dose 50 mg/kg, dosed compound name Azazanavir, route oral; conditions: in vivo; how it was run: as §2
[13] = Drug excretion in wildtype mouse urine assessed as ((S)-1-{(1S,2S)-1-Benzyl-2-hydroxy-3-[N'-((S)-2-methoxycarbonylamino-3,3-dimethyl-butyryl)-N-(4-pyridin-2-yl-benzyl)-hydrazino]-propylcarbamoyl}-3-hydroxy-2,2-dimethyl-propyl)-carbamic acid methyl ester formation at 50 mg/kg, po by LC-MS/MS analysis; assay type: ADME, organism-based; set-up: dose 50 mg/kg, dosed compound name Azazanavir, route oral; conditions: in vivo; how it was run: as §2
[14] = Drug excretion in wildtype mouse feces assessed as ((S)-1-{(1S,2S)-1-Benzyl-2-hydroxy-3-[N'-((S)-2-methoxycarbonylamino-3,3-dimethyl-butyryl)-N-(4-pyridin-2-yl-benzyl)-hydrazino]-propylcarbamoyl}-3-hydroxy-2,2-dimethyl-propyl)-carbamic acid methyl ester formation at 50 mg/kg, po by LC-MS/MS analysis; assay type: ADME, organism-based; set-up: dose 50 mg/kg, dosed compound name Azazanavir, route oral; conditions: in vivo; how it was run: as §2
[15] = Drug excretion in wild type mouse urine assessed as methyl (S)-1-((2S,3S)-4-(2-((S)-2-amino-3,3-dimethylbutanoyl)-1-(4-(pyridin-2-yl)benzyl)hydrazinyl)-3-hydroxy-1-phenylbutan-2-ylamino)-3,3-dimethyl-1-oxobutan-2-ylcarbamate formation at 50 mg/kg, po by LC-MS/MS analysis; assay type: ADME, organism-based; set-up: dose 50 mg/kg, dosed compound name Azazanavir, route oral; conditions: in vivo; how it was run: as §2
[16] = as §3, with “feces” for “urine”; assay type: ADME, organism-based; set-up: dose 50 mg/kg, dosed compound name Azazanavir, route oral; conditions: in vivo; how it was run: as §2
[17] = Drug excretion in wild type mouse urine assessed as (S)-methyl 3,3-dimethyl-1-oxo-1-(2-(4-(pyridin-2-yl)benzyl)hydrazinyl)butan-2-ylcarbamate formation at 50 mg/kg, po by LC-MS/MS analysis; assay type: ADME, organism-based; set-up: dose 50 mg/kg, dosed compound name Azazanavir, route oral; conditions: in vivo; how it was run: as §2
Liver microsome [18] = assay: Drug metabolism in human liver microsomes assessed as (S)-methyl 3,3-dimethyl-1-oxo-1-(2-(4-(pyridin-2-yl)benzyl)hydrazinyl)butan-2-ylcarbamate formation at 50 uM by LC-MS/MS analysis; conditions: in vitro
[19] = Drug excretion in wild type mouse assessed as (S)-methyl 3,3-dimethyl-1-oxo-1-(2-(4-(pyridin-2-yl)benzyl)hydrazinyl)butan-2-ylcarbamate formation at 50 mg/kg, po by LC-MS/MS analysis; assay type: ADME, organism-based; set-up: dose 50 mg/kg, dosed compound name Azazanavir, route oral; conditions: in vivo; how it was run: as §2
Liver microsome [20] = assay: Drug metabolism in human liver microsomes assessed as ((S)-1-{(1S,2S)-1-Benzyl-2-hydroxy-3-[N'-((S)-2-methoxycarbonylamino-3,3-dimethyl-butyryl)-N-(4-pyridin-2-yl-benzyl)-hydrazino]-propylcarbamoyl}-3-hydroxy-2,2-dimethyl-propyl)-carbamic acid methyl ester formation at 50 uM by LC-MS/MS analysis; conditions: in vitro
[21] = Drug excretion in wild type mouse feces assessed as methyl (S)-1-((2S,3S)-4-(2-((S)-2-amino-3,3-dimethylbutanoyl)-1-(4-(pyridin-2-yl)benzyl)hydrazinyl)-3-hydroxy-1-phenylbutan-2-ylamino)-3,3-dimethyl-1-oxobutan-2-ylcarbamate formation at 50 mg/kg, po by LC-MS/MS analysis; assay type: ADME, organism-based; set-up: dose 50 mg/kg, dosed compound name Azazanavir, route oral; conditions: in vivo; how it was run: as §2
[22] = Drug excretion in wildtype mouse urine assessed as ((S)-1-{(1S,2S)-1-Benzyl-2-hydroxy-3-[N'-((S)-2-methoxycarbonylamino-3,3-dimethyl-butyryl)-hydrazino propylcarbamoyl}-2,2-dimethyl-propyl)-carbamic acid methyl ester formation at 50 mg/kg, po by LC-MS/MS analysis; assay type: ADME, organism-based; set-up: dose 50 mg/kg, dosed compound name Azazanavir, route oral; conditions: in vivo; how it was run: as §2
[23] = Drug excretion in wildtype mouse feces assessed as ((S)-1-{(1S,2S)-1-Benzyl-2-hydroxy-3-[N'-((S)-2-methoxycarbonylamino-3,3-dimethyl-butyryl)-hydrazino propylcarbamoyl}-2,2-dimethyl-propyl)-carbamic acid methyl ester formation at 50 mg/kg, po by LC-MS/MS analysis; assay type: ADME, organism-based; set-up: dose 50 mg/kg, dosed compound name Azazanavir, route oral; conditions: in vivo; how it was run: as §2
Cytochrome P450 3A4 [24] = target: T1, Cytochrome P450 3A4; assay: Drug level assessed as human CYP3A4-mediated (S)-methyl 3,3-dimethyl-1-oxo-1-(2-(4-(pyridin-2-yl)benzyl)hydrazinyl)butan-2-ylcarbamate formation treated with 50 uM atazanavir by UPLC-TOFMS system; assay type: ADME; conditions: recombinant enzyme; how it was run: as §1
Liver microsome [25] = assay: Drug metabolism in human liver microsomes assessed as methyl (S)-1-((2S,3S)-4-(2-((S)-2-amino-3,3-dimethylbutanoyl)-1-(4-(pyridin-2-yl)benzyl)hydrazinyl)-3-hydroxy-1-phenylbutan-2-ylamino)-3,3-dimethyl-1-oxobutan-2-ylcarbamate formation by LC-MS/MS analysis

Measured: Compound recovery

T1 sequence (P08684 whole entry): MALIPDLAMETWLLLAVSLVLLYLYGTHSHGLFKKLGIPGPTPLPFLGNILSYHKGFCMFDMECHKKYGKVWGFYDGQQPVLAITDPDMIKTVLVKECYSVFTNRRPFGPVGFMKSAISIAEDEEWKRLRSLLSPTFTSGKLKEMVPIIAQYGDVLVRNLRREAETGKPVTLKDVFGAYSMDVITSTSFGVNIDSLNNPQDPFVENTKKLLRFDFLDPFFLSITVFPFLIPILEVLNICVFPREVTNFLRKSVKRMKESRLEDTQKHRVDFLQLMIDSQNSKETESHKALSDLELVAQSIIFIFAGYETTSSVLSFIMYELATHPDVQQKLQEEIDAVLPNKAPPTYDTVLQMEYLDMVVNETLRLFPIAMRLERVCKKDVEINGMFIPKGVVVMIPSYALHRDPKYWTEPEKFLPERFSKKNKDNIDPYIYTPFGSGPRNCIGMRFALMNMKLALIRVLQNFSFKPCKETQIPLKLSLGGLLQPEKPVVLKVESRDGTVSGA
Chain of Cytochrome P450 2D6 (P10635 whole entry): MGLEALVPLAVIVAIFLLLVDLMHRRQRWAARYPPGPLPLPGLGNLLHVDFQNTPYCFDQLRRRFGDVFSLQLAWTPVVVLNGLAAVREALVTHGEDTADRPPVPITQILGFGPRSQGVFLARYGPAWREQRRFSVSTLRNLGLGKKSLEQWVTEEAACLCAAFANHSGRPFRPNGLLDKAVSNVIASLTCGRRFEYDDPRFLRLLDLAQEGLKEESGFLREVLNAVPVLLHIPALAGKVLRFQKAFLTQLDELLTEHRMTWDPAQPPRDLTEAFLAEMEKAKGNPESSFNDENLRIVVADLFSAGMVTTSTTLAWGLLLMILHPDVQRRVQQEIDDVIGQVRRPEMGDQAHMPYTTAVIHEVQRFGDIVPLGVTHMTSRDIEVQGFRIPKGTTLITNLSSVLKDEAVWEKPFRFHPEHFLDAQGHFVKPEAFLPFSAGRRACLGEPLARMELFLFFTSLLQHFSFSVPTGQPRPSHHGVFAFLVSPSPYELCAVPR

COC(=O)N[C@H](C(=O)NNC[C@H](O)[C@H](Cc1ccccc1)NC(=O)[C@@H](NC(=O)OC)C(C)(C)C)C(C)(C)C
metabolite_detected: Cytochrome P450 3A4 [1] | Cytochrome P450 2D6 | Liver microsome [2] | [3] | [4]

COC(=O)N[C@H](C(=O)NN(Cc1ccc(-c2ccccn2)cc1)C[C@H](O)[C@H](Cc1ccccc1)NC(=O)[C@@H](NC(=O)OC)C(C)(C)CO)C(C)(C)C
metabolite_detected: Liver microsome [2] | [3] | [4]

COC(=O)N[C@H](C(=O)N[C@@H](Cc1ccccc1)[C@@H](O)CN(Cc1ccc(-c2ccccn2)cc1)NC(=O)[C@@H](NC(=O)OC)C(C)(C)CO)C(C)(C)CO
metabolite_detected: [3] | [4]

COC(=O)N[C@H](C(=O)NN(Cc1ccc(-c2ccccn2)cc1)C[C@H](O)[C@H](Cc1ccccc1)NC(=O)[C@@H](NC(=O)OC)C(C)(CO)CO)C(C)(C)C
metabolite_detected: Liver microsome [2] | [3] | [4]

COC(=O)N[C@H](C(=O)NN(Cc1ccc(-c2ccccn2)cc1)C[C@H](O)[C@H](Cc1ccccc1)NC(=O)[C@@H](N)C(C)(C)C)C(C)(C)C
metabolite_detected: Liver microsome [2] | [3] | [4]

COC(=O)N[C@H](C(=O)N[C@@H](Cc1ccccc1)[C@@H](O)CN(Cc1ccc(-c2ccccn2)cc1)NC(=O)[C@@H](N)C(C)(C)C)C(C)(C)C
metabolite_detected: Liver microsome [2] | [3] | [4]

COC(=O)N[C@H](C(=O)NNCc1ccc(-c2ccccn2)cc1)C(C)(C)C
metabolite_detected: Liver microsome [2] | [3] | [4]

COC(=O)N[C@H](C(=O)N[C@@H](Cc1ccccc1)[C@@H](O)CNN)C(C)(C)C
metabolite_detected: Liver microsome [2] | [3] | [4]

COC(=O)N[C@H](C(=O)N[C@@H](Cc1ccccc1)[C@@H](O)C=O)C(C)(C)C
metabolite_detected: [3]

COC(=O)N[C@H](C(=O)N[C@@H](Cc1ccccc1)[C@@H](O)CN(Cc1ccc(-c2ccccn2)cc1)NC(=O)[C@@H](NC(=O)OC)C(C)(C)C)C(C)(C)C [ATAZANAVIR]
metabolite_detected: Liver microsome [5] | [6] | [7] | Liver microsome [8] | [9] | [10] | Liver microsome [11] | [12] | [13] | [14] | [15] | [16] | [17] | Liver microsome [18] | [19] | Liver microsome [20] | [21] | [22] | [23] | Cytochrome P450 3A4 [24] | Liver microsome [25]
